Activity calls are given as the source filed them. The calls are words filed in the database; no cut-off is given here.
Experiments:
HUVEC [1] = assay: Growth inhibition of HUVEC at 10 uM after 72 hrs by CellTiter-Glo assay relative to control; format: functional; details: Homo sapiens, read-out: GI
Procedure, shortened: (§1)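 Cells in exponential phase seeded at 2000–4000 cells/well, then exposed 72 h at 37 °C, 5% CO2 with 0.1% final DMSO. Single-point screen at 10 μM final. […] Read-out was CellTiter-Glo luminescence.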

MDA-MB-435 [2] = assay: Growth inhibition of human MDA-MB-435 cells at 10 uM after 72 hrs by CellTiter-Glo assay relative to control; format: functional; details: MDA-MB-435, 72 h, read-out: GI; procedure, shortened: as §1
A-431 = assay: Growth inhibition of human A431 cells at 10 uM after 72 hrs by CellTiter-Glo assay relative to control; format: functional; details: A-431, 72 h, read-out: GI
Procedure, shortened: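 A431 cells seeded at 2000–4000 cells/well and treated with 10 μM final compound, 0.1% DMSO, for 72 h at 37 °C, 5% CO2. Viability read by CellTiter-Glo. Inhibition ratio = 1 − Vsample/Vvehicle control; triplicate.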

HUVEC [3] = assay: Growth inhibition of HUVEC after 72 hrs by CellTiter-Glo assay; format: functional, cell-based; details: Homo sapiens; procedure, shortened: as §1
MDA-MB-435 [4] = assay: Growth inhibition of human MDA-MB-435 cells after 72 hrs by CellTiter-Glo assay; format: functional, cell-based; details: MDA-MB-435, 72 h; procedure, shortened: as §1
[5] = target: T1, Vascular endothelial growth factor receptor 2 (Homo sapiens, UniProt P35968); details: at 10 µM
T1 sequence (P35968 whole entry): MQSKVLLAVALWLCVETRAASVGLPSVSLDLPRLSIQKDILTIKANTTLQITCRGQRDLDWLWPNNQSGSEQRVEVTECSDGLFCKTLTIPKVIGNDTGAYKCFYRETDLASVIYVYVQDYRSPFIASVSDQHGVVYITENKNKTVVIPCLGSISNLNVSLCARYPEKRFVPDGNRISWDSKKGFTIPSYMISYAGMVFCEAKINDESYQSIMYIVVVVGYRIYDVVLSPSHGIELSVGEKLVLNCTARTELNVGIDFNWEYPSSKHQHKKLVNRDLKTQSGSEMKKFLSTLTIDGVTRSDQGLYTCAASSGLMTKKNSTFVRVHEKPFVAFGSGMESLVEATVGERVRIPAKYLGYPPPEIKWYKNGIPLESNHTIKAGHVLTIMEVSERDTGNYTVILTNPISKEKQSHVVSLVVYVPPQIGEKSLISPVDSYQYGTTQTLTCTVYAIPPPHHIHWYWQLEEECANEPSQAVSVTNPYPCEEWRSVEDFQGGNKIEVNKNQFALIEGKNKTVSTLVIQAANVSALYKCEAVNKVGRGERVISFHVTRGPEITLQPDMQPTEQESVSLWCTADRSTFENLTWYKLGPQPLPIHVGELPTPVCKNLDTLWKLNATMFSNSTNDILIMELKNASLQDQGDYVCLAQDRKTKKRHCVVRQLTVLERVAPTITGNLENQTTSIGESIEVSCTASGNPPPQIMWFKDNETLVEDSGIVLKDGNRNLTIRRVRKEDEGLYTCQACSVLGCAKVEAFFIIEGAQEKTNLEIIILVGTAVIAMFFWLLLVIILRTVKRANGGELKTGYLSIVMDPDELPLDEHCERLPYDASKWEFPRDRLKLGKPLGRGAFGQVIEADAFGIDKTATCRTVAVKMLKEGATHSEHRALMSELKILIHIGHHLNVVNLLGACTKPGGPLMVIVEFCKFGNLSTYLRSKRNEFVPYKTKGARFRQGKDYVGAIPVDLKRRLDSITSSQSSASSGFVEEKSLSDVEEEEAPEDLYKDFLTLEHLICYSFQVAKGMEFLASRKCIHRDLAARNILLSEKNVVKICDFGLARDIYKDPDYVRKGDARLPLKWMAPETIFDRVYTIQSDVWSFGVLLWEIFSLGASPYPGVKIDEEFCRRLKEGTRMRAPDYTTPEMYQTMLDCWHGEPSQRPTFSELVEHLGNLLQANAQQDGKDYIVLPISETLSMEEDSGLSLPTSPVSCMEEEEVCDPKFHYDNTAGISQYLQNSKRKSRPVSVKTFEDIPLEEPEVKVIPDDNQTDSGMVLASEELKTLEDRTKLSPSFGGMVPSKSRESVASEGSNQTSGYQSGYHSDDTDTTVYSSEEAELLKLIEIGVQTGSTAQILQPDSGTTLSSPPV

[6] = target: T1, Vascular endothelial growth factor receptor 2
[7] = target: Ephrin type-A receptor 8 (Homo sapiens) (UniProt P29322); assay: Inhibition of human EPHA8 at 0.5 uM relative to control
Chain of Ephrin type-A receptor 8 (Homo sapiens) (P29322 whole entry): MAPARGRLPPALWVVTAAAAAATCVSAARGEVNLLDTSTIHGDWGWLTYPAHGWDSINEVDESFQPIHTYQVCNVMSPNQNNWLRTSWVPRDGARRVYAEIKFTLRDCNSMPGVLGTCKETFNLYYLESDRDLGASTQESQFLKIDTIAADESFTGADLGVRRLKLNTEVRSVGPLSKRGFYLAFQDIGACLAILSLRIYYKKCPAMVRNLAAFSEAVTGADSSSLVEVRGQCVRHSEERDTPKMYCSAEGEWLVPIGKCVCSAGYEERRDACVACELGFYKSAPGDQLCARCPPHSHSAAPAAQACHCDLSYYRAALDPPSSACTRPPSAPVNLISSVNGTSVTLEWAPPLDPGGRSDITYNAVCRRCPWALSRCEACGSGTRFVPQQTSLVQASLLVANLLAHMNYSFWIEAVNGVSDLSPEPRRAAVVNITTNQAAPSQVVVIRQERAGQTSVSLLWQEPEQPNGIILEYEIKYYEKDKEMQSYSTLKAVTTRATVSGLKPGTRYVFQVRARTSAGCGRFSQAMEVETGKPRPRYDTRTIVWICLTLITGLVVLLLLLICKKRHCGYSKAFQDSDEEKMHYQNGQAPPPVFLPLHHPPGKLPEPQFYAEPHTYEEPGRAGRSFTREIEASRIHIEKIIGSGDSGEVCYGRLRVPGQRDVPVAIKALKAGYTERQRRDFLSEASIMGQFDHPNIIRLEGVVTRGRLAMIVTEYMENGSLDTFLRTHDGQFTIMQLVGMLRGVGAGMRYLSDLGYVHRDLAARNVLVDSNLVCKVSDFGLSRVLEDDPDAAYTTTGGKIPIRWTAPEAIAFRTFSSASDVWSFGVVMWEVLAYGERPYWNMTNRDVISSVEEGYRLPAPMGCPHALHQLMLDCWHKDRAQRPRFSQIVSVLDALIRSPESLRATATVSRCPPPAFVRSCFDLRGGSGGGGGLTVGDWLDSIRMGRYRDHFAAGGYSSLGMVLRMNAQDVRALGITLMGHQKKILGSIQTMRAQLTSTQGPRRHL

[8] = target: Ephrin type-A receptor 4 (Homo sapiens) (UniProt P54764); assay: Inhibition of human EPHA4 at 0.5 uM relative to control
Chain of Ephrin type-A receptor 4 (Homo sapiens) (P54764 whole entry): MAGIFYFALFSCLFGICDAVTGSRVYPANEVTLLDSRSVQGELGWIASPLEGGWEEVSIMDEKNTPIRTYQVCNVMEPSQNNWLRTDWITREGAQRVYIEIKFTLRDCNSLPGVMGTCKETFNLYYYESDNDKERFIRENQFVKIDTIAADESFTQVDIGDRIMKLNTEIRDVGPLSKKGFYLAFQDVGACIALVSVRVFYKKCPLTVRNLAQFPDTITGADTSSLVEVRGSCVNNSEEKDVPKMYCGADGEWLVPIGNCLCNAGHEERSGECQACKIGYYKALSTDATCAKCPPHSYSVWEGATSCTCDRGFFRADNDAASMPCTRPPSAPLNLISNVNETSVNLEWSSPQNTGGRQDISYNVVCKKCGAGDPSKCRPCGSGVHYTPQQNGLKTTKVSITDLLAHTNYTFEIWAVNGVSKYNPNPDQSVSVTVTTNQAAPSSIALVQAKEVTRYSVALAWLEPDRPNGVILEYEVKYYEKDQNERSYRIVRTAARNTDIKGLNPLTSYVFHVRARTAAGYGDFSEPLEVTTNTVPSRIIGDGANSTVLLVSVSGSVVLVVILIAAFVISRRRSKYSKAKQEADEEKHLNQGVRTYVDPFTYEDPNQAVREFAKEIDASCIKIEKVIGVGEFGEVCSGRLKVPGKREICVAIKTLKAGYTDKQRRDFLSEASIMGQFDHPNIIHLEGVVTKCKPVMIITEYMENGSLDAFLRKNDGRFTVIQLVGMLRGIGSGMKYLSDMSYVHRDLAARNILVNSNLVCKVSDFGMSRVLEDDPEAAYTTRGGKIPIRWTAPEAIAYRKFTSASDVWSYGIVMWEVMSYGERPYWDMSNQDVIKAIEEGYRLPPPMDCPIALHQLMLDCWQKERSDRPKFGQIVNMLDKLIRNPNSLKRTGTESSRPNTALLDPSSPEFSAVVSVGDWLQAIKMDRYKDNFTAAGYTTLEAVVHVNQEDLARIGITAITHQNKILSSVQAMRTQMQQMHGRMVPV

[9] = target: Ephrin type-A receptor 3 (Homo sapiens) (UniProt P29320); assay: Inhibition of human EPHA3 at 0.5 uM relative to control
[10] = target: STE20-like serine/threonine-protein kinase (Homo sapiens) (UniProt Q9H2G2); assay: Inhibition of human SLK at 0.5 uM relative to control
[11] = target: Mitogen-activated protein kinase kinase kinase kinase 5 (Homo sapiens) (UniProt Q9Y4K4); assay: Inhibition of human KHS at 0.5 uM relative to control
Chain of Mitogen-activated protein kinase kinase kinase kinase 5 (Homo sapiens) (Q9Y4K4 whole entry, looked up): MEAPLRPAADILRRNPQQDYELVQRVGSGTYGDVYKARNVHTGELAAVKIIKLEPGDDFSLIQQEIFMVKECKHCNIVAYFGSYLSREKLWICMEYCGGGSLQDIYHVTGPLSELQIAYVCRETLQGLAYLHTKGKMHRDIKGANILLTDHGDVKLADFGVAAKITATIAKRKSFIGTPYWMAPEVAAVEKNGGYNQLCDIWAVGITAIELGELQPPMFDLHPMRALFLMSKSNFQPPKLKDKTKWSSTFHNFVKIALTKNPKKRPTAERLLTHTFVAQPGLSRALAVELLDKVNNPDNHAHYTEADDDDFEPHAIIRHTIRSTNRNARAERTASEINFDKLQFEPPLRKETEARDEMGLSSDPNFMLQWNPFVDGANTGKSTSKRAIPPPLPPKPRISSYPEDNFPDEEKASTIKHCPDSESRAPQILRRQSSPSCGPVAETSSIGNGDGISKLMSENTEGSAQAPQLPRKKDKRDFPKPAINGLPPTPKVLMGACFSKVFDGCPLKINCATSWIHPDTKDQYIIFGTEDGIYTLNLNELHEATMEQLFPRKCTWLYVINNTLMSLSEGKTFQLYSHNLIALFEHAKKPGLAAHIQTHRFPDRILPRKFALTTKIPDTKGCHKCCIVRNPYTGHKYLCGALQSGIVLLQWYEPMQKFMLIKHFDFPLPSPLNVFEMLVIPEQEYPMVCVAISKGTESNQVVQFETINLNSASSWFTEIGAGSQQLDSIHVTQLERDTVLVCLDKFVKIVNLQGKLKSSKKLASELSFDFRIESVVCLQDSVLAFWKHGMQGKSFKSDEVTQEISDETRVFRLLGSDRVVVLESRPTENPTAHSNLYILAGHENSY

[12] = target: Receptor-type tyrosine-protein kinase FLT3 (Homo sapiens) (UniProt P36888); assay: Inhibition of human Flt3 at 0.5 uM relative to control
[13] = target: TRAF2 and NCK-interacting protein kinase (Homo sapiens) (UniProt Q9UKE5); assay: Inhibition of human TNIK at 0.5 uM relative to control
Homo sapiens [14] = species: Homo sapiens; assay: Inhibition of human DDR at 0.5 uM relative to control
Homo sapiens [15] = species: Homo sapiens; assay: Inhibition of human PDGFR at 0.5 uM relative to control
[16] = target: Vascular endothelial growth factor receptor 1 (Homo sapiens) (UniProt P17948); assay: Inhibition of human Flt1 at 0.5 uM relative to control
[17] = target: Ephrin type-A receptor 5 (Homo sapiens) (UniProt P54756); assay: Inhibition of human EPHA5 at 0.5 uM relative to control
[18] = target: Vascular endothelial growth factor receptor 3 (Homo sapiens) (UniProt P35916); assay: Inhibition of human Flt4 at 0.5 uM relative to control
[19] = target: Tyrosine-protein kinase HCK (Homo sapiens) (UniProt P08631); assay: Inhibition of human HCK at 0.5 uM relative to control
Chain of Tyrosine-protein kinase HCK (Homo sapiens) (P08631 2-526 limits assumed): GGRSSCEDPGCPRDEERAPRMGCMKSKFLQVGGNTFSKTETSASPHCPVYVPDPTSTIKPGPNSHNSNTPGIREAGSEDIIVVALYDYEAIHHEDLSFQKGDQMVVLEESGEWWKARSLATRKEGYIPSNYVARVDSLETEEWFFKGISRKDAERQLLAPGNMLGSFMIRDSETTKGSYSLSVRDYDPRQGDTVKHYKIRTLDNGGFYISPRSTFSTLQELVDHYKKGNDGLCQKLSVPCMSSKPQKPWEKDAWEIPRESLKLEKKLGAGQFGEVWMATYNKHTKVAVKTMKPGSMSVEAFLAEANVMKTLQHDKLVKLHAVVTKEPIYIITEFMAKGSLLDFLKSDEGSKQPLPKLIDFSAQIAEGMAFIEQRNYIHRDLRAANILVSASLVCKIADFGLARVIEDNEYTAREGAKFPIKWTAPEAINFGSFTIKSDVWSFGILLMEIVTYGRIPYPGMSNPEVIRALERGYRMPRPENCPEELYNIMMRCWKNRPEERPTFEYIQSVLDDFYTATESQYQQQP

[20] = target: Ephrin type-A receptor 2 (Homo sapiens) (UniProt P29317); assay: Inhibition of human EPHA2 at 0.5 uM relative to control
[21] = target: Ephrin type-A receptor 7 (Homo sapiens) (UniProt Q15375); assay: Inhibition of human EPHA7 at 0.5 uM relative to control

Structure (SMILES) | inhibition of growth at 10 µM (HUVEC [1]) | inhibition of growth at 10 µM (MDA-MB-435 [2]) | inhibition of growth at 10 µM (A-431) | IC50 (HUVEC [3]) | also measured
COc1cc2ncnc(Oc3ccc(NC(=O)Nc4cnn(C(C)C)c4)c4ccccc34)c2cc1OC | 93.6% | 27.7% | 49.9% | 630 nM | –
CNC(=O)c1cc(Oc2ccc(NC(=O)Nc3ccc(Cl)c(C(F)(F)F)c3)cc2)ccn1 [SORAFENIB] | 84.7% | 91.9% | 68.9% | 1490 nM | IC50 (MDA-MB-435 [4]): 2110 nM
COc1cc2ncnc(Oc3ccc(NC(=O)NC4CC4)c4ccccc34)c2cc1OC | 63.9% | 1.48% | 15.1% | – | –
COc1cc2ncnc(Oc3ccc(NC(=O)Nc4cccc(C(F)(F)F)c4)c4ccccc34)c2cc1OC | 66.8% | 24.5% | -4.51% | – | inhibition [5]: 99%; IC50 [6]: 28.8 nM
COc1cc2ncnc(Oc3ccc(NC(=O)Nc4ccc(Cl)c(C(F)(F)F)c4)c4cccnc34)c2cc1OC | 51.5% | 44.3% | 21% | – | –
COc1cc2ncnc(Oc3ccc(NS(=O)(=O)c4ccccc4)c4ccccc34)c2cc1OC | – | – | – | – | inhibition [5]: 44.3%; IC50 [6]: > 10000 nM
CCN(CC)CCNC(=O)c1c(C)[nH]c(/C=C2\C(=O)Nc3ccc(F)cc32)c1C | – | – | – | – | inhibition [7]: Active; inhibition [8]: Active; inhibition [9]: Active; inhibition [10]: Active; inhibition [11]: Active; inhibition [12]: Active; inhibition [13]: Active; inhibition (Homo sapiens [14]): Active; inhibition (Homo sapiens [15]): Active; inhibition [16]: Active; inhibition [17]: Active; inhibition [18]: Active; inhibition [19]: Active; inhibition [20]: Active; inhibition [21]: Active
COc1cc2ncnc(Oc3ccc(NC(=O)Nc4ccc(Cl)c(C(F)(F)F)c4)c4ccccc34)c2cc1OC | 82.9% | 95.1% | 14.9% | 2970 nM | IC50 (MDA-MB-435 [4]): 3790 nM
COc1cc2ncnc(Oc3ccc(NC(=O)Nc4cc(C)on4)c4ccccc34)c2cc1OC | 61.9% | 0.23% | -1.52% | – | –
